STEP inh = STEP phosphatase inhibitors, primary screen, biochemical, fluorescence intensity, uHTS; recombinant STEP, OMFP fluorogenic substrate; inhibition, % at 20 µM; 360,000 compounds, 0.25% hits; AID 588621, 2011;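 active = inhibition at 20 µM, scaled per plate between control wells, above about 37%, limit read from the data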;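 note: 0% = DMSO with enzyme and substrate and 100% = substrate only without enzyme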
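Assay system: isolated STEP enzyme. Buffer or medium: pH 6.0 Bis-Tris with DTT and Tween 20. Also added: fluorogenic phosphatase substrate OMFP at 25 µM final. Dosing: 20 µM, 1% DMSO. Timing: 20 min reaction, room temperature, in the dark. Measured by: fluorescence intensity, excitation 480 nm, emission 540 nm. Evaluation: normalized % inhibition.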
LMPTP block = LMPTP phosphatase inhibitors, primary screen, biochemical, fluorescence intensity, uHTS; Low molecular weight phosphotyrosine protein phosphatase (Homo sapiens), P24666; AID 651560, 2012; 360,000 compounds, 0.22% hits; inhibition, % at 20 µM; recombinant LMPTP-A, OMFP fluorogenic substrate;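 active = compounds that cut the enzyme signal by at least half of the control window in the single-dose screen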;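 note: plate controls were DMSO wells with enzyme plus substrate for no effect and substrate without enzyme for full effect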
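Material: LMPTP-A; amount: 0.625 nM enzyme; doses: single 20 µM dose; times: reaction 50 min, room temperature, dark; technique: fluorescence intensity of OMFP turnover product; benchmarks: no-enzyme and uninhibited controls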
Scp1 inh = Scp-1 phosphatase inhibitors, primary screen, biochemical, colorimetric, uHTS | Recombinant Scp1, phosphopeptide, malachite green phosphate absorbance | inhibition, % at 20 µM | 340,000 compounds, 0.88% hits | AID 493091, 2011;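 active = inhibition above about 50% at 20 µM, limit read from the data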;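 note: plate controls were DMSO wells with enzyme for no effect and wells lacking enzyme for full effect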
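Times: enzyme reaction 45 min at room temperature, colour 5 min, stabilisation 30 min. Material: SCP-1 catalytic fragment, aa 76-261. Medium: Acidic Tris acetate buffer with magnesium and detergent. Signal: colorimetric free-phosphate detection, absorbance 630 nm. Read-out basis: % inhibition of SCP-1 phosphate liberation. Reagent: Phosphorylated 17-residue peptide substrate.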
SUMO1-SIM PPI = modulators of SUMO1 protein-protein interactions, primary screen, biochemical, uHTS; 360,000 compounds, 0.33% hits; inhibition, % at 20 µM; SUMO1 binding to a labelled peptide, TR-FRET, 1 h; AID 602429, 2012; in the data active = inhibition above about 37%
HKDC1 inhibitor = HKDC1 hexokinase inhibitors, primary screen, biochemical, fluorescence, uHTS. Q2TB90. recombinant HKDC1, G6PDH/diaphorase resazurin coupled fluorescence. inhibition, % at 20 µM. 340,000 compounds, 0.16% hits. AID 493160, 2011;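 active = inhibition above about 35% when tested at 20 µM, limit read from the data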;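 note: plate controls were DMSO wells with enzyme for no effect and DMSO wells lacking enzyme for full effect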
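Material – in-house recombinant HK5 (HKDC1) enzyme · Quantity – HKDC1 at 5 µg/mL · Buffer or medium – pH 8.0 Tris buffer with 10 mM MgCl2 · Reagent – glucose with 1 mM ATP · Dosing – single 20 µM dose · Times – reaction time 90 min, room temperature, protected from light · Technique – resorufin fluorescence at 613 nm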
DNMT1 inh = human DNMT1 methyltransferase inhibitors, primary screen, biochemical, molecular beacon, fluorescence, HinP1I cleavage, uHTS; inhibition (reported as % activation of signal), % at 10 µM; 360,000 compounds, 0.83% hits; AID 588458, 2011; in the data active = inhibition above about 50%
DNMT1 confirm = DNMT1 methyltransferase inhibitor retest, confirmation, biochemical, molecular beacon, fluorescence, single concentration; shares compounds with DNMT1 inh; DNMT1 molecular beacon HinP1I cleavage; inhibition, % at 10 µM; 2,300 compounds, 8% hits; AID 602385, 2012;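 active = average inhibition of at least 30% in the single-concentration confirmation test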
DNMT1 interf = shows spectral interference in the DNMT1 beacon assay; shares compounds with DNMT1 inh; DNMT1 molecular beacon spectral interference counterscreen, fluorescence 485/520; activation (fluorescence interference), % at 10 µM; 2,300 compounds, 1% hits; AID 602387;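 active = activation of at least 30% at 10 µM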;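 note: DNMT1 catalytic domain with a HinP1I cleavage step and a FAM/dabcyl DNA beacon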
Starred values were filed as active, the others as inactive; · = no result shown. Most compounds without a hit are left out; they make up all but 1.8% or so of the library.

SMILES | STEP inh | LMPTP block | Scp1 inh | SUMO1-SIM PPI | HKDC1 inhibitor | DNMT1 inh | DNMT1 confirm | DNMT1 interf
O=S(=O)(NCc1ccccc1)c1cccc2nsnc12 | -1 | 1 | 9 | -29 | 11 | 85* | 1 | 2
CCOc1cc(C#N)ccc1OCC(=O)NNC(=O)CC1CCS(=O)(=O)C1 (centres undefined) | 3 | 0 | -8 | 1 | -3 | 77* | 0 | 4
Cc1nn(CCc2nc(-c3ccco3)cs2)c2[nH]c(=O)cc(C(F)(F)F)c12 | 8 | 2 | 20 | 32 | -6 | 61* | 0 | -2
O=C1/C(=C/c2ccco2)Cc2ccccc21 | 0 | -1 | -2 | -16 | 11 | 59* | 5 | 1
Cn1ncn2c(=O)c3c(nc12)-c1ccccc1CC31CCCC1 | 2 | 1 | -9 | 6 | -4 | 85* | 1 | 3
CCCCCCCCC(c1nc2ccccc2[nH]1)N1CCN=C(c2ccccc2)C1=O (centres undefined) | 3 | 3 | · | 2 | · | -9 | · | ·
COCCNC(=S)N/N=C(\C)c1ccc(OC(F)F)cc1 | 1 | 0 | -11 | -10 | -8 | 62* | 0 | 3
C[C@@H]1COC(=O)[C@H](NC(=O)OCC2c3ccccc3-c3ccccc32)C/C=C\C[C@@H](CC(=O)N[C@@H](CO)Cc2ccccc2)C(=O)N1 | 0 | -1 | -5 | -3 | -2 | 11 | · | ·
Cc1cc2ccccc2cc1CN1CCOCC1 | 1 | -2 | -5 | -2 | -2 | 58* | 7 | 7
c1ccc2cc(CN3CCOCC3)ccc2c1 | -2 | 0 | -4 | 3 | -9 | 3 | · | ·
CCOC(=O)c1c(N)n(CCOC(=O)c2cccs2)c2nc3ccccc3nc12 | 5 | 4 | 0 | 38 | 16 | 100* | 7 | 6
CN(C)c1ccc(-c2ccnc3c2CC(C)(C(=O)NCC2CCOCC2)O3)cc1 (centres undefined) | -2 | -1 | · | -3 | · | 59* | 2 | 3
C[N+](=O)C1C(=O)Nc2ccccc21 (centres undefined) | · | 0 | · | -31 | · | · | · | ·
O=C(CCNS(=O)(=O)c1ccccc1C(F)(F)F)N1CCCCCCC1 | -2 | 0 | -5 | 2 | -6 | 52* | 2 | 3
NS(=O)(=O)c1ccc(NC(=O)NC2CCCCC2)cc1 | -4 | -1 | -7 | 4 | -4 | 1 | · | ·
CC1=NN(c2ccc(C)c(C)c2)C(=O)/C1=C\C=C\c1ccc([N+](=O)[O-])o1 | 3 | 6 | 65* | -6 | 3 | 91* | 14 | -3
COC(=O)c1cc(CNC(=O)c2ccccc2OCc2c(C)noc2C)ccc1OC | -2 | 0 | -4 | 4 | 4 | 0 | · | ·
COc1ccccc1/C=C/C=N/n1c(-c2ccco2)n[nH]c1=S | 2 | 2 | -14 | -9 | -1 | 1 | · | ·
COCCCNc1nc2cc(OC)c(OC)cc2c2nc(-c3ccccc3)nn12 | 2 | 2 | -7 | 7 | 4 | -8 | · | ·
O=S(=O)(c1ccc(NC(=S)N2CCCCC2CO)cc1)N1CCOCC1 (centres undefined) | -1 | -1 | · | 0 | · | 60* | -1 | -4
O=C(NCc1ccc(F)cc1)c1cc(C2CCCN(C(=O)c3ccc4ccccc4c3)C2)on1 (centres undefined) | -1 | 2 | · | -2 | · | -11 | · | ·
Cc1ccc(S(=O)(=O)NC(=O)C2(C)CCN2C(=O)CC2CCCC2)nc1 (centres undefined) | -4 | -2 | · | -2 | · | 1 | · | ·
Cc1noc(C)c1S(=O)(=O)NC(=O)C1(C)CCN1C(=O)CC(c1ccccc1)c1ccccc1 (centres undefined) | -4 | -3 | · | -6 | · | 1 | · | ·

High-throughput results (PubChem)
